These results are taken from ChEMBL document CHEMBL1152469, “Telithromycin resistance in Streptococcus pneumoniae is conferred by a deletion in the leader sequence of erm(B) that increases rRNA methylation” (2008).

≈ marks a conversion by molar mass, not a printed value.

What all share (format): functional
Experiment [1] relates to Streptococcus pneumoniae. The experiment can be described thus: Antimicrobial activity against wild-type Streptococcus pneumoniae PC13 by agar dilution method. The method, boiled down:
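Agar dilution MICs on plates prepared per CLSI guidance and containing 5% horse blood. Plates incubated in ambient air for 20-24 h. Interpretation used CLSI broth microdilution breakpoints, with S. pneumoniae ATCC49619 as reference strain.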
(In agar dilution the substance is mixed into plates at graded concentrations.)

In experiment [2] the test system is Streptococcus pneumoniae. The experiment is described as follows: Antimicrobial activity against telithromycin-resistant Streptococcus pneumoniae isolate P1501016 by agar dilution method. The method, boiled down: (§1)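 Agar dilution MICs per CLSI agar plate preparation, plates containing 5% horse blood, incubated in ambient air 20-24 h; MICs interpreted with CLSI broth microdilution breakpoints (telithromycin ≤1 µg/ml S, 2 I, ≥4 R). Reference strain S. pneumoniae ATCC49619. Induction testing run without and with erythromycin (0.25 µg/ml).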

For experiment [3], the system named is Streptococcus pneumoniae. The experiment can be described thus: Increase in lag phase of growth for telithromycin-resistant Streptococcus pneumoniae isolate P1501016 assessed as doubling time at 1 ug/ml. In outline:
(§2)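 Inoculated from glycerol stocks 1:100 into TSB with or without erythromycin (1 µg/ml), 37°C in 5% CO2. OD600 read every 30 min; doubling time calculated over exponential growth.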

The subject of experiment [4] is Streptococcus pneumoniae. The experiment is described as follows: Increase in dimethylation at position A2058 of 23S rRNA of Streptococcus pneumoniae PC13 transformant harboring 136-bp deletion in erm(B) gene at 0.25 ug/ml by phosphorimager scanning relative to baseline. The method, boiled down: (§3)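 Cells grown in TSB at 37°C, 5% CO2 to OD600 0.2, untreated or with telithromycin (0.008 µg/ml) or erythromycin (0.25 µg/ml), three cultures per condition. Total RNA extracted. Primer extension across G2061-U2079 of 23S rRNA on 1.5 pmol rRNA with reverse transcriptase, ddGTP mix in test samples, done in triplicate. Products run on denaturing polyacrylamide gels, quantified by phosphorimager as % A2058 dimethylation.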

Experiment [5] relates to Streptococcus pneumoniae. The experiment is described as follows: Increase in dimethylation at position A2058 of 23S rRNA of Streptococcus pneumoniae isolate P1501016 at 0.25 ug/ml by phosphorimager scanning relative to baseline. In outline: (§4)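 Cells grown in Tryptone Soya Broth at 37°C, 5% CO2 to OD600 0.2, either untreated, with telithromycin 0.008 µg/ml, or with erythromycin 0.25 µg/ml. Total RNA extracted. A primer complementary to 23S rRNA G2061-U2079 was extended by reverse transcriptase on 1.5 pmol rRNA with dTTP, dCTP and ddGTP. Triplicate reactions run on denaturing gels beside a sequencing ladder and quantified by phosphorimager.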

For experiment [6], the system named is Streptococcus pneumoniae. The experiment can be described thus: Increase in erm(B) mRNA expression in Streptococcus pneumoniae […] transformant harboring 136-bp deletion in erm(B) gene at 0.25 ug/ml by qRT-PCR relative to baseline. The method, boiled down: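 Strains grown in TSB at 37°C, 5% CO2 to OD600 0.2, untreated or with erythromycin (0.25 µg/ml), three cultures per condition. Cells stabilised in RNAProtect before RNA extraction. erm(B) mRNA quantified relative to the untreated culture. Means compared by paired t test at the 95% level.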

Experiment [7] concerns Streptococcus pneumoniae. The experiment can be described thus: Increase in lag phase of growth for Streptococcus pneumoniae PC13 transformant harboring 136-bp deletion in erm(B) gene assessed as doubling time at 1 ug/ml. The method, boiled down: as §2
Experiment [8] has as its system Streptococcus pneumoniae. The experiment is described as follows: Increase in lag phase of growth for wild type Streptococcus pneumoniae PC13 assessed as doubling time at 1 ug/ml. In outline:
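Glycerol stocks diluted 1:100 into Tryptone Soya Broth with or without erythromycin 1 µg/ml and incubated at 37°C, 5% CO2. OD600 read every 30 min, and doubling time calculated over exponential growth.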

Experiment [9] deals with Streptococcus pneumoniae. The experiment can be described thus: Increase in erm(B) mRNA expression in wild type Streptococcus pneumoniae PC13 at 0.25 ug/ml by qRT-PCR relative to baseline. The method, boiled down: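 Cultures grown in triplicate in Tryptone Soya Broth at 37°C, 5% CO2 to OD600 0.2, without antibiotic or with erythromycin 0.25 µg/ml. Cells stabilised in RNAProtect, then RNA extracted for relative quantification of erm(B) mRNA against untreated cells.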
(In general: Real-time PCR tracks product formation cycle by cycle.)

Experiment [10] has as its system Streptococcus pneumoniae. The experiment can be described thus: Increase in dimethylation at position A2058 of 23S rRNA of Streptococcus pneumoniae PC13 transformant harboring 136-bp deletion in erm(B) gene at 0.008 ug/ml by phosphorimager scanning relative to baseline. In outline:
as §3

Experiment [11] deals with Streptococcus pneumoniae. The experiment is described as follows: Increase in erm(B) mRNA expression in wild-type Streptococcus pneumoniae PC13 at 0.008 ug/ml by qRT-PCR relative to baseline. In outline:
(§5)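 Cells grown in Tryptone Soya Broth at 37°C, 5% CO2 to OD600 0.2, in triplicate cultures per strain, without antibiotic or with telithromycin 0.008 µg/ml (erythromycin 0.25 µg/ml as a further condition). Cultures were then stabilised in RNAProtect Bacteria Reagent and pelleted. Total RNA was extracted and erm(B) mRNA quantified relative to untreated cultures.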

Experiment [12] has as its system Streptococcus pneumoniae. The experiment is described as follows: Increase in dimethylation at position A2058 of 23S rRNA of wild type Streptococcus pneumoniae PC13 at 0.25 ug/ml by phosphorimager scanning relative to baseline. In outline:
as §4

Experiment [13] deals with Streptococcus pneumoniae. The experiment can be described thus: Antimicrobial activity against Streptococcus pneumoniae PC13 transformant harboring 136-bp deletion in erm(B) gene by agar dilution method. In outline: as §1
Experiment [14] concerns Streptococcus pneumoniae. The experiment can be described thus: Increase in dimethylation at position A2058 of 23S rRNA of Streptococcus pneumoniae isolate P1501016 at 0.008 ug/ml by phosphorimager scanning relative to baseline. In outline: as §4
Experiment [15] relates to Streptococcus pneumoniae. The experiment is described as follows: Increase in dimethylation at position A2058 of 23S rRNA of wild type Streptococcus pneumoniae PC13 at 0.008 ug/ml by phosphorimager scanning relative to baseline. The method, boiled down: as §4
Experiment [16] deals with Streptococcus pneumoniae. The experiment is described as follows: Increase in erm(B) mRNA expression in Streptococcus pneumoniae PC13 transformant harboring 136-bp deletion in erm(B) gene at 0.008 ug/ml by qRT-PCR relative to baseline. In outline:
as §5

As a reminder, the MIC is the least concentration at which growth counts as inhibited. Higher therefore signals weaker potency. Turning to `CC[C@H]1OC(=O)[C@H](C)[C@@H](O[C@H]2C[C@@](C)(OC)[C@@H](O)[C@H](C)O2)[C@H](C)[C@@H](O[C@@H]2O[C@H](C)C[C@H](N(C)C)[C@H]2O)[C@](C)(OC)C[C@@H](C)C(=O)[C@H](C)[C@@H](O)[C@]1(C)O` [CLARITHROMYCIN], the MIC against Streptococcus pneumoniae [1] and in the experiment with Streptococcus pneumoniae [2] was above 256 µg/mL each time.

Consider `CCC[C@@H]1C[C@@H](C(=O)N[C@@H]([C@H]2O[C@H](SC)[C@H](O)[C@@H](O)[C@H]2O)[C@H](C)Cl)N(C)C1` [CLINDAMYCIN], for which the MIC in the experiment on Streptococcus pneumoniae [1] and in the experiment with Streptococcus pneumoniae [2] was above 256 µg/mL in each case.

With `CC[C@H]1OC(=O)[C@H](C)[C@@H](O[C@H]2C[C@@](C)(OC)[C@@H](O)[C@H](C)O2)[C@H](C)[C@@H](O[C@@H]2O[C@H](C)C[C@H](N(C)C)[C@H]2O)[C@](C)(O)C[C@@H](C)C(=O)[C@H](C)[C@@H](O)[C@]1(C)O` [ERYTHROMYCIN], the Activity is recorded as 43.3 min in the experiment with Streptococcus pneumoniae [3]; 72% in the experiment on Streptococcus pneumoniae [4]; 68% in the experiment on Streptococcus pneumoniae [5]; 52.5 min in the experiment on Streptococcus pneumoniae [7]; 53 min in the experiment with Streptococcus pneumoniae [8]. Further, the “fold change (FC)” value amounted to 4.98 in the experiment with Streptococcus pneumoniae [6] and 2.57 with Streptococcus pneumoniae [9]. The MIC against Streptococcus pneumoniae [1] and in the experiment on Streptococcus pneumoniae [2] was above 256 µg/mL throughout.

Regarding `CC[C@H]1OC(=O)[C@H](C)C(=O)[C@H](C)[C@@H](O[C@@H]2O[C@H](C)C[C@H](N(C)C)[C@H]2O)[C@](C)(OC)C[C@@H](C)C(=O)[C@H](C)[C@H]2N(CCCCn3cnc(-c4cccnc4)c3)C(=O)O[C@]12C` [TELITHROMYCIN], the Activity in the experiment on Streptococcus pneumoniae [10] was 64%; in the experiment on Streptococcus pneumoniae [12] it was 46%; in the experiment with Streptococcus pneumoniae [14] it was 66%; in the experiment with Streptococcus pneumoniae [15] it was 29%. The MIC stood at 0.06 µg/mL (≈ 0.0739 µM) with Streptococcus pneumoniae [1], 16 µg/mL (≈ 19.7 µM) in the experiment with Streptococcus pneumoniae [13] and 8 µg/mL (≈ 9.85 µM) with Streptococcus pneumoniae [2]. The “fold change (FC)” value with Streptococcus pneumoniae [11] was 0.66; in the experiment on Streptococcus pneumoniae [16] it was 1.31.

Regarding `CN(C)[C@@H]1C(O)=C(C(N)=O)C(=O)[C@@]2(O)C(O)=C3C(=O)c4c(O)cccc4[C@@](C)(O)[C@H]3C[C@@H]12` [TETRACYCLINE], the MIC in the experiment with Streptococcus pneumoniae [1] stood at 16 µg/mL (≈ 36 µM); in the experiment with Streptococcus pneumoniae [13], 16 µg/mL (≈ 36 µM); in the experiment with Streptococcus pneumoniae [2] it was 4 µg/mL (≈ 9 µM).
